Screening data (PubChem)
This is a sample that favours compounds with a hit; in the whole collection about 1.8% have one here.
Runt-SMMHC FRET: Runt domain-CBFb-SMMHC interaction inhibition; Q01196+Q13951; Cerulean-Runt/Venus-CBFb-SMMHC FRET ratio 530/480, 1 h; inhibition, % at 20 µM; actives 0.74% (n = 220,000);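 active = mean inhibition across duplicate retests at 20 µM reaching about 50%, limit read from the data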;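 note: 0% = DMSO wells and 100% = wells with excess untagged CBFb-SMMHC; inhibitors lower the FRET ratio by blocking Runt binding to CBFb-SMMHC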
Runt-CBFb FRET: inhibitors of human RUNX1 Runt domain binding to CBFb. Q01196+Q13951. Cerulean-Runt/Venus-CBFb FRET ratio 530/480, 1 h. inhibition, % at 20 µM. actives 0.46% (n = 220,000). AID 1496;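 active = inhibition over about 50% at 20 µM in the single-dose screen, limit read from the data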;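 note: 0% = DMSO wells and 100% = excess unlabeled CBFb competitor control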
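Assay system: Cerulean-Runt domain / Medium: Tris 50 mM pH 7.5, KCl, K2SO4, 0.01% BSA / Timing: protein complex preformed 1 h, compound exposure 1 h, room temperature, dark / Measured by: FRET, excitation 422 nm, emission at 530 and 480 nm / Evaluation: loss of energy transfer signal / Control set: 5 µM unlabeled CBFb as full-inhibition high control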
Hck-Nef inh: human Hck-Nef kinase inhibition | Recombinant Hck-YEEI plus Nef, Z-Lyte FRET kinase assay | actives 0.68% (n = 220,000) | inhibition, % at 20 µM;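 active = Hck-Nef kinase inhibition above about 50%, limit read from the data; inactive = inhibition below that limit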;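 note: 0% = DMSO with Hck plus Nef and 100% = Hck alone without Nef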
Target sequence (P08631 whole entry, looked up): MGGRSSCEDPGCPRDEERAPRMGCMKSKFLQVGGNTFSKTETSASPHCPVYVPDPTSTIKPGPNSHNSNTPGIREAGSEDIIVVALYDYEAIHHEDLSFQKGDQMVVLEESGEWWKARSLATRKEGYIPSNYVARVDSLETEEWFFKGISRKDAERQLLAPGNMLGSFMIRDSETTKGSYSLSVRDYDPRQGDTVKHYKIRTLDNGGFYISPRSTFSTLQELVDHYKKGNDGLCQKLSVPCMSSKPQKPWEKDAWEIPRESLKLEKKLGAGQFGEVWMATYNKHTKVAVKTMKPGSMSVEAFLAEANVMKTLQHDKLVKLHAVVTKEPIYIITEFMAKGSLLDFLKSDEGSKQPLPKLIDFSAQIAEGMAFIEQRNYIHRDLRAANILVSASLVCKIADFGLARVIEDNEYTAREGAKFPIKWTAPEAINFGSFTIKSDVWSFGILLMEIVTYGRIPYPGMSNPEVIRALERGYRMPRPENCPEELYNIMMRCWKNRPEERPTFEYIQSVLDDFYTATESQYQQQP
RanGTP-Impb inh: inhibitors of RanGTP-importin-beta interaction, primary screen, biochemical, FRET, CFP-Ran, YFP-importin-beta, homogeneous; cell-free CFP-Ran/YFP-importin-beta FRET ratio; AID 2216; actives 1.1% (n = 300,000); inhibition, % (test concentration not listed);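 active = more than half of the replicate wells show a fall in the fluorescence ratio signal beyond about 16%, limit read from the data, passing the limit was not always enough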;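 note: 0% = DMSO wells and 100% = Ran loaded with GDP instead of GTP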
* = called active by the depositor.

Results for O=C(NCCCN1CCOCC1)c1cc(Cl)ccc1OCc1ccccc1 ?
RanGTP-Impb inh: 1

What do the screens show for `COc1ccc2cc(C3CC(c4ccco4)=NN3S(C)(=O)=O)c(Cl)nc2c1` (stereo unspecified)?
Runt-SMMHC FRET: -4; Runt-CBFb FRET: 30; Hck-Nef inh: -176; RanGTP-Impb inh: -5

Results for Cc1cccc(NC(=O)c2cc3c(=O)n4ccccc4nc3n(CC(C)C)c2=N)c1 ?
Runt-SMMHC FRET: 9; Runt-CBFb FRET: 3; Hck-Nef inh: 36; RanGTP-Impb inh: 2

Results for Cc1ccc(S(=O)(=O)c2cc3c(=O)n4ccccc4nc3n(C)c2=N)cc1C ?
RanGTP-Impb inh: 173*

Results for CCN(CC)S(=O)(=O)c1ccc(C(=O)OC2CCCCC2CN(C)C)cc1 (stereo unspecified) ?
Runt-SMMHC FRET: 4; Runt-CBFb FRET: 0; Hck-Nef inh: 1; RanGTP-Impb inh: 26*

Results for COc1cc(/C=C2\CCCc3c2nc2ccccc2c3C(=O)O)cc(OC)c1O ?
Runt-SMMHC FRET: 23; Runt-CBFb FRET: 43; Hck-Nef inh: -48; RanGTP-Impb inh: -5

Results for Cc1ccccc1NC(=O)CN1C(=O)S/C(=C\c2cccn2-c2cccc(C(=O)O)c2)C1=O ?
Runt-SMMHC FRET: 2; Runt-CBFb FRET: 4; Hck-Nef inh: 9; RanGTP-Impb inh: 3

Results for CCCN(Cc1ccccc1)C(=S)NC(=O)c1ccccc1[N+](=O)[O-] ?
Runt-SMMHC FRET: 2; Runt-CBFb FRET: -2; Hck-Nef inh: 19; RanGTP-Impb inh: -2

How did COc1cc2ncnc(NCc3ccccc3)c2cc1OC do in these assays?
Runt-SMMHC FRET: -18; Runt-CBFb FRET: 1; Hck-Nef inh: 19; RanGTP-Impb inh: 0

How did CCOC(=O)C1=C(CSc2nc3c(cc2C#N)CN(C)CC3)OC(N)=C(C#N)C1c1ccc(F)cc1 (stereo unspecified) do in these assays?
Runt-SMMHC FRET: 63*; Runt-CBFb FRET: 36; Hck-Nef inh: 10; RanGTP-Impb inh: 19*

How did COc1cc2ccccc2cc1C(=O)Nc1sc2c(c1C(N)=O)CCN(C(C)C)C2 do in these assays?
RanGTP-Impb inh: 47*

What do the screens show for `COc1ccc(N/N=C(/C(N)=O)C2=NC(C)(C)Cc3ccccc32)cc1`?
Runt-SMMHC FRET: -5; Runt-CBFb FRET: -5; Hck-Nef inh: 54*; RanGTP-Impb inh: 3

What do the screens show for `Oc1ccc(CCNc2c3ccccc3nc3ccccc23)cc1O`?
RanGTP-Impb inh: 103*

How did CC(=O)c1ccc(/C=C/c2nc3ccccc3n2C)o1 do in these assays?
Runt-SMMHC FRET: 81*; Runt-CBFb FRET: 9; Hck-Nef inh: -27; RanGTP-Impb inh: -54

How did O=C(O)c1ccc2c3c(cccc13)C(=O)N(c1ccccc1)C2=O do in these assays?
Runt-SMMHC FRET: 120; Runt-CBFb FRET: -1; Hck-Nef inh: 19; RanGTP-Impb inh: inconclusive

Results for Cn1cccc1/C=C1\CCc2ccccc2C1=O ?
Runt-SMMHC FRET: -25; Runt-CBFb FRET: -7; Hck-Nef inh: 16; RanGTP-Impb inh: inconclusive

How did Cc1cc(C)c2nc(N3CCCN(C(=O)c4ccco4)CC3)c(C#N)cc2c1 do in these assays?
Runt-SMMHC FRET: 70*; Runt-CBFb FRET: 13; Hck-Nef inh: 15; RanGTP-Impb inh: 89*

What do the screens show for `Nc1nc(NS(=O)(=O)c2ccc(Cl)cc2)nn1-c1ccccc1`?
Runt-SMMHC FRET: -4; Runt-CBFb FRET: 1; Hck-Nef inh: 10; RanGTP-Impb inh: 2

What do the screens show for `Cc1cccn2c(=O)c(/C=C(\C#N)C(=O)NC3CCS(=O)(=O)C3)c(Oc3ccccc3Cl)nc12` (stereo unspecified)?
RanGTP-Impb inh: 160*

What do the screens show for `Cc1cccc(NC(=O)c2ccc(Cn3cc(C(F)(F)F)ccc3=O)cc2)c1`?
Runt-SMMHC FRET: 1; Runt-CBFb FRET: -4; Hck-Nef inh: 1; RanGTP-Impb inh: 48*

How did O=C(O)c1cc(N/N=C/C=C/c2ccccc2)ccc1Cl do in these assays?
Runt-SMMHC FRET: 87*; Runt-CBFb FRET: 39; Hck-Nef inh: 1; RanGTP-Impb inh: -2

Results for CCOC(=O)N1CCN(C(=O)CSc2ccc3nnc(CCNC(=O)c4ccc(OC)cc4)n3n2)CC1 ?
Runt-SMMHC FRET: 1; Runt-CBFb FRET: 0; Hck-Nef inh: -34; RanGTP-Impb inh: 6

How did CCCCn1nc(NC(=O)COC)c2cc3cc(OC)ccc3nc21 do in these assays?
RanGTP-Impb inh: 99*

What do the screens show for `O=C(Cc1ccsc1)NCC(=O)Nc1ccc(F)c(F)c1`?
RanGTP-Impb inh: 5

How did C/C=C/C(=O)Nc1cccc(C2=NOC3(C2)C[C@@H](C(N)=O)N(C(=O)/C(C)=C/C)C3)c1 (stereo partly specified) do in these assays?
Runt-SMMHC FRET: -2; Runt-CBFb FRET: 3; Hck-Nef inh: 32; RanGTP-Impb inh: -6

Results for Cc1ccc(-c2cc(C(=O)N(C)CC(=O)Nc3ccccc3Br)c3ccccc3n2)o1 ?
RanGTP-Impb inh: 5
